Laboratory results: ChEMBL document CHEMBL2040792, “New chromene scaffolds for adenosine A(2A) receptors: synthesis, pharmacology and structure-activity relationships” (Eur J Med Chem, 2012)

Assays:
Adenosine receptor A2b = target: T1, Adenosine receptor A2b (Homo sapiens, UniProt P29275); experiment: Displacement of [3H]DPCPX from human adenosine A2B receptor expressed in HEK293 cells after 30 mins by beta scintillation counting; assay type: cell-based
T1 sequence (P29275 whole entry): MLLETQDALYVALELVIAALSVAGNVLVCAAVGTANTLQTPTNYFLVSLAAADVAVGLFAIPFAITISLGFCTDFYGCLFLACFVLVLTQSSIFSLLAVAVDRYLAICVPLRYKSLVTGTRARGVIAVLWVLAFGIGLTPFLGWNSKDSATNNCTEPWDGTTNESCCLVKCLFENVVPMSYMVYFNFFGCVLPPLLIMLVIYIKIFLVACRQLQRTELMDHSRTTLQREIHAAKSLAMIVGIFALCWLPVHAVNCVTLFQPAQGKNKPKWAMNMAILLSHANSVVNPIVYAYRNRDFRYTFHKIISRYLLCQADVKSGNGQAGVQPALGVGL
How it was run: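 HEK-293-A2B membranes (18 µg protein) in 50 mM Tris-HCl, 1 mM EDTA, 10 mM MgCl2, 0.1 mM benzamidine, 10 µg/mL bacitracin, 2 UI/mL adenosine deaminase, pH 6.5, with 35 nM [3H]DPCPX. Nonspecific binding with 400 µM NECA. Incubated 30 min at 25 °C, in duplicate. Six concentrations (10 nM-100 µM); IC50 by nonlinear regression, Ki by Cheng-Prusoff.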

Adenosine receptor A2a [1] = target: T2, Adenosine receptor A2a (Homo sapiens, UniProt P29274); experiment: Displacement of [3H]ZM241385 from human adenosine A2A receptor expressed in human HeLa cells after 30 mins by beta scintillation counting; assay type: cell-based
T2 sequence (P29274 whole entry): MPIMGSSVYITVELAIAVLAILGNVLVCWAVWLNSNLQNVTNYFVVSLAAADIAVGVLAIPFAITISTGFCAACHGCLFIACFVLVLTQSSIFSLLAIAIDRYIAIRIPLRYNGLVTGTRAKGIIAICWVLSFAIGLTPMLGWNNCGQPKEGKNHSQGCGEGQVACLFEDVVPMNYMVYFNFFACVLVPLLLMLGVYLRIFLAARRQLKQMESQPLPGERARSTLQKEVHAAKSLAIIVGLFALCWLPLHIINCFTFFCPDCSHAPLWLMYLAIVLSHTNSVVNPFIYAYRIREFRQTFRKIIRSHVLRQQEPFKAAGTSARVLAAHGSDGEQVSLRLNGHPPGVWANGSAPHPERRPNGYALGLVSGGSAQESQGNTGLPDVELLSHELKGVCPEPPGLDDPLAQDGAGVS
How it was run: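 HeLa-A2A membranes (10 µg protein) in 50 mM Tris-HCl, 1 mM EDTA, 10 mM MgCl2, 2 UI/mL adenosine deaminase, pH 7.4, with 3 nM [3H]ZM241385. Nonspecific binding with 50 µM NECA. Incubated 30 min at 25 °C, in duplicate. Six concentrations (10 nM-100 µM); IC50 by nonlinear regression, converted to Ki by Cheng-Prusoff.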

Adenosine receptor A1 = target: T3, Adenosine receptor A1 (Homo sapiens, UniProt P30542); experiment: Displacement of [3H]DPCPX from human adenosine A1 receptor expressed in CHO cells after 60 mins by beta scintillation counting; assay type: cell-based
T3 sequence (P30542 whole entry): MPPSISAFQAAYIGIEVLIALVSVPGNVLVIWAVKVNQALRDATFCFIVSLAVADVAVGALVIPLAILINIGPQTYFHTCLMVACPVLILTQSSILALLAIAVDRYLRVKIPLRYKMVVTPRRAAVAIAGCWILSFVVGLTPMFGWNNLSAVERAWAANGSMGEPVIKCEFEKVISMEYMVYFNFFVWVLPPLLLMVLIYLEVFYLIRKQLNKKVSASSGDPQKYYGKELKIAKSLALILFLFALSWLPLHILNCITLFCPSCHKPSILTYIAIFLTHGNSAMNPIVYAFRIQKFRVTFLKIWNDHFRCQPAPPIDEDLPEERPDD
How it was run: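 CHO-A1 membranes (15 µg protein) in 20 mM Hepes, 100 mM NaCl, 10 mM MgCl2, 2 UI/ml adenosine deaminase, pH 7.4, with 2 nM [3H]DPCPX. Nonspecific binding defined with 10 µM (R)-PIA. Incubated 60 min at 25 °C, run in duplicate, then filtered. Six concentrations tested (10 nM-100 µM); IC50 from nonlinear regression, Ki by Cheng-Prusoff.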

[2] = target: T4, Adenosine receptor A1 (Homo sapiens) (UniProt P30542); experiment: Displacement of [3H]DPCPX from human adenosine A1 receptor expressed in CHO cells at 10 uM after 60 mins by beta scintillation counting; assay type: cell-based
T4 sequence (whole entry): T3 sequence (P30542 whole entry)
How it was run: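 CHO-A1 membranes (15 µg protein) in Hepes/NaCl/MgCl2 buffer with adenosine deaminase, pH 7.4. Test compound at 10 µM with 2 nM [3H]DPCPX, 60 min at 25 °C, in duplicate. Nonspecific binding with 10 µM (R)-PIA. Percent inhibition read after filtration.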

[3] = target: T5, Adenosine receptor A3 (Homo sapiens) (UniProt P0DMS8); experiment: Displacement of [3H]NECA from human adenosine A3 receptor expressed in human HeLa cells at 10 uM after 180 mins by beta scintillation counting; assay type: cell-based
T5 sequence (whole entry): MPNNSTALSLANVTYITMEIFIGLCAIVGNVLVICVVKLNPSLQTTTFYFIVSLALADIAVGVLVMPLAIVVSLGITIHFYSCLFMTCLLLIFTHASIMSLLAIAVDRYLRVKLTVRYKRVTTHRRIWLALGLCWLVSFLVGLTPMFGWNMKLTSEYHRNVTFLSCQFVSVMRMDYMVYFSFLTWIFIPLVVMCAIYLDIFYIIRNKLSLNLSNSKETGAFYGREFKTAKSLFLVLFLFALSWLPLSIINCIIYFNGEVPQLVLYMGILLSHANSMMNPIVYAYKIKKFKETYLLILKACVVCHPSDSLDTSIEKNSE
How it was run: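 HeLa-A3 membranes (90 µg protein) in 50 mM Tris-HCl, 1 mM EDTA, 5 mM MgCl2, 2 UI/mL adenosine deaminase, pH 7.4. Test compound at 10 µM with 30 nM [3H]NECA, 180 min at 25 °C, in triplicate. Nonspecific binding with 100 µM (R)-PIA. Percent inhibition read after GF/B filtration.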

Adenosine receptor A2a [4] = target: T2, Adenosine receptor A2a; experiment: Displacement of [3H]ZM241385 from human adenosine A2A receptor expressed in human HeLa cells at 10 uM after 30 mins by beta scintillation counting; assay type: cell-based
How it was run: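 Single-point screen at 10 µM on HeLa-A2A membranes (10 µg protein), Tris/EDTA/MgCl2 buffer with adenosine deaminase, pH 7.4. 3 nM [3H]ZM241385, 30 min at 25 °C, in duplicate. Nonspecific binding with 50 µM NECA. Percent inhibition.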

[5] = target: T6, Adenosine receptor A2b (Homo sapiens) (UniProt P29275); experiment: Displacement of [3H]DPCPX from human adenosine A2B receptor expressed in HEK293 cells at 10 uM after 30 mins by beta scintillation counting; assay type: cell-based
T6 sequence (whole entry): T1 sequence (P29275 whole entry)
How it was run: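 Percent inhibition at 10 µM in HEK-293-A2B membranes (18 µg protein), pH 6.5 Tris buffer with benzamidine, bacitracin and adenosine deaminase. 35 nM [3H]DPCPX, 30 min at 25 °C, in duplicate. Nonspecific binding with 400 µM NECA.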

Adenosine receptor A2a [6] = target: T2, Adenosine receptor A2a; experiment: Antagonist activity at human adenosine A2A receptor expressed in CHO cells assessed as inhibition of NECA-induced cAMP accumulation incubated for 15 mins prior to NECA-induction measured after 15 mins by enzyme immunoassay relative to control; assay type: functional, cell-based
How it was run: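 Stably transfected CHO cells grown with dialyzed FBS, washed in DMEM F-12 with 25 mM HEPES pH 7.4 and 30 μM rolipram. Antagonist preincubated 15 min, then NECA (0.1 nM-1 mM) added for a further 15 min. cAMP measured by enzyme immunoassay. NECA curves fitted to a sigmoidal equation; pKB derived from the EC50 shift at one antagonist concentration.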

SMILES	Ki (Adenosine receptor A2b)	Ki (Adenosine receptor A2a [1])	Ki (Adenosine receptor A1)	inhibition [2]	inhibition [3]	inhibition (Adenosine receptor A2a [4])	inhibition [5]	pKb (Adenosine receptor A2a [6])
COC(=O)/C(C#N)=C/c1cccc(OC)c1O	1 µM	0.316 µM	2.51 µM	> 70%	45%	> 70%	> 70%	–
COc1cccc2cc(C(=O)NCCCN3CCN(CCCNC(=O)c4cc5cccc(OC)c5oc4=N)CC3)c(=N)oc12	10 µM	0.316 µM	2.51 µM	> 70%	20%	> 70%	> 70%	–
COc1cccc2cc(C(=O)NCCc3ccc(O)cc3)c(=N)oc12	0.631 µM	0.126 µM	–	35%	30%	> 70%	> 70%	6.54
COc1cccc2cc(C(=O)NC3CCCC3)c(=N)oc12	–	0.398 µM	3.16 µM	> 70%	20%	> 70%	47%	–
COc1cccc2cc(C(=O)NC3CCCCC3)c(=N)oc12	20 µM	0.398 µM	–	40%	16%	> 70%	> 70%	6.1
COc1cccc2cc(C(=O)Nc3c(C#N)ncn3-c3ccc(F)cc3)c(=N)oc12	–	0.631 µM	–	46%	20%	> 70%	30%	6.02
COc1cccc2cc(C(N)=O)c(=N)oc12	0.316 µM	0.0794 µM	0.398 µM	> 70%	33%	> 70%	> 70%	6.59
COCCNC(=O)c1cc2cccc(OC)c2oc1=N	–	0.501 µM	6.31 µM	> 70%	15%	> 70%	43%	–
